Screens as filed in PubChem BioAssay.
An excerpt weighted towards active compounds, which were near 2.3% of everything screened.
PME-1 inh – PME-1 inhibitors via competitive probe labeling, primary screen, biochemical, fluorescence polarization, FP-Rh probe, HTS; inhibition, % at 5.9 µM; AID 2130, 2009; hit rate 0.53% among 320,000; Protein phosphatase methylesterase 1 (Homo sapiens), Q9Y570; recombinant PME-1;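 active means inhibition above the campaign mean of all compounds plus 3 SD, cut at about 26% in these data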;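 further: competitive labeling of PME-1 active site by serine hydrolase directed probe; 0% = PME-1 with DMSO and 100% = wells lacking PME-1 enzyme; inhibitors block probe labeling so polarization falls and inhibition rises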
RBBP9 inhibitor – human RBBP9 inhibitors, primary screen, biochemical, fluorescence polarization, FP-Rh probe, HTS | hit rate 0.2% among 220,000 | recombinant RBBP9 | Serine hydrolase RBBP9 (Homo sapiens), O75884 | AID 1515, 2009 | inhibition, % at 7.94 µM;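 active means inhibition above the campaign mean of all tested compounds plus 3 SD, cut at about 14% in these data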;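 further: plate controls were DMSO wells with RBBP9 for no effect and wells lacking RBBP9 protein for full effect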
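Measured by – fluorescence polarization · Test system – RBBP9 protein · Input – 2.5 µM RBBP9 dispensing solution, before mixing · Measure – percent inhibition from mP, scaled between DMSO and no-protein wells · Benchmarks – DMSO-treated enzyme wells and wells lacking RBBP9 · Times – preincubation 30 min plus labeling 45 min at 25 °C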
PAD4 FP inh – human PAD4 inhibitors, primary screen, biochemical, fluorescence polarization, 1536-well format | Protein-arginine deiminase type-4 (Homo sapiens), Q9UM07 | recombinant PAD4, RCA probe fluorescence polarization | inhibition, % at 6.36 µM | hit rate 0.41% among 330,000 | AID 485272, 2010;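 active means percent inhibition above a cutoff equal to the mean of all tested compounds plus 3 SD, cut at about 15% in these data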;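 further: 0% = PAD4 with RCA probe and DMSO and 100% = probe without PAD4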
PRMT1 inh – PRMT1 methyltransferase inhibitors, primary screen, biochemical, fluorescence polarization; Protein arginine N-methyltransferase 1 (Homo sapiens), Q99873; recombinant PRMT1, activity-based probe fluorescence polarization; inhibition, % at 2.79 µM; hit rate 1.3% among 370,000; AID 652257, 2013;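 active means inhibition above about 21% made by adding two undisclosed values, limit read from the data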
Target sequence (Q99873 whole entry, looked up): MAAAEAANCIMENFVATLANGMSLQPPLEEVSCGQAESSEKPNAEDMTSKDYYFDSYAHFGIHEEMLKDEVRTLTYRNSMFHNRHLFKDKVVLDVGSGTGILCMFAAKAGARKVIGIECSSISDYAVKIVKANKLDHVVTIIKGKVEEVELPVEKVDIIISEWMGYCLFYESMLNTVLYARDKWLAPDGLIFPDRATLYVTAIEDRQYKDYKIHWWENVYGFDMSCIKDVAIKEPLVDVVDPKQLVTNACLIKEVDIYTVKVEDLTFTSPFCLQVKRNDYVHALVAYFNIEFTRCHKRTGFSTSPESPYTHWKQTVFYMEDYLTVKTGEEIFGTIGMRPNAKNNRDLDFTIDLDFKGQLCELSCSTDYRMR
GSTO1 counter – inhibitors of recombinant GSTO1, primary screen, counter-screen for RBBP9 inhibitor project, biochemical, fluorescence polarization | Glutathione S-transferase omega-1 (Homo sapiens), P78417 | activity-based probe fluorescence polarization | inhibition, % at 5.96 µM | hit rate 1.1% among 300,000 | AID 1974, 2009;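 active means inhibition above the campaign mean inhibition plus 3 SD, cut at about 35% in these data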;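 further: 0% = GSTO1-1 with DMSO and 100% = wells lacking GSTO1-1 enzyme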
Target sequence (P78417 whole entry, looked up): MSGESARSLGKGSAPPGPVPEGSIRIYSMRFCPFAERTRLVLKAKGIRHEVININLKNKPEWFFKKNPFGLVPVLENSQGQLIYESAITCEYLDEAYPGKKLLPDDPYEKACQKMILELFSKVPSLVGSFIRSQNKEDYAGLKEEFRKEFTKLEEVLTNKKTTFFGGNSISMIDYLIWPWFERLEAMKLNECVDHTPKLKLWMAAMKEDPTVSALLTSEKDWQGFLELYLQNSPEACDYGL
Fam108B inh – mouse Fam108B serine hydrolase inhibitors, primary screen, counter-screen for RBBP9 inhibitor project, biochemical, fluorescence polarization; recombinant Fam108B, FP-Rh probe fluorescence polarization; inhibition, % at 9.51 µM; hit rate 0.33% among 300,000; AID 1947, 2009;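 active means inhibition above the screen mean inhibition plus 3 SD, computed separately per campaign, cut at about 18% in these data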;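 further: inhibitors lower polarization as less probe binds the enzyme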
PRMT1 confirm – PRMT1 methyltransferase inhibitors, confirmation, biochemical, fluorescence polarization, triplicate | recombinant His-PRMT1, activity-based probe fluorescence polarization | AID 687036, 2013 | shares compounds with PRMT1 inh | hit rate 42% among 3,300 | inhibition, % at 2.79 µM;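 active means mean inhibition across replicates above the hit cutoff derived for the earlier primary screen, cut at about 22% in these data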
* hit, by the source's call; . = no result shown.

SMILES	PME-1 inh	RBBP9 inhibitor	PAD4 FP inh	PRMT1 inh	GSTO1 counter	Fam108B inh	PRMT1 confirm
CC(=O)c1sc2nc(-c3cccs3)cc(C(F)(F)F)c2c1N	4.7	3.3	-2.3	31.1*	1.0	-3.9	19.9
COc1ccnc(CS(=O)c2nc3cc(C(O)(F)F)ccc3[nH]2)c1OC (stereo not drawn)	6.5	.	-2.4	14.2	10.6	-5.4	.
CCOc1ccccc1N1CSC2=C(C#N)C(c3c(OC)ccc4ccccc34)CC(=O)N2C1 (stereo not drawn)	-3.6	-3.4	-11.8	49.3*	14.8	7.5	70.4*
O=C1/C(=C\c2ccco2)NC(=S)N1c1ccccc1	1.5	-3.5	-6.7	45.5*	16.1	5.5	50.7*
NC(=S)NN=Cc1nccc2c(C(F)(F)F)cccc12	.	.	.	-0.6	.	.	.
COc1cc2c(cc1NC(=O)CSc1nnc(Cc3cccs3)n1Cc1ccco1)oc1ccccc12	-11.5	-5.5	-0.8	.	14.2	-9.4	.
CCOc1ccc(N2C(=O)CC(NCCc3c[nH]c4ccccc34)C2=O)cc1 (stereo not drawn)	-2.9	-4.4	-0.2	31.1*	6.8	0.1	14.1
COc1ccccc1NS(=O)(=O)c1cc(NC(=S)NCCN2CCOCC2)ccc1N1CCOCC1	-0.6	-7.9	-0.5	35.6*	-3.1	3.9	57.2*
COc1ccc(CCNC(=O)c2cc(-c3ccco3)nc3ccccc23)cc1	3.4	.	-2.5	39.5*	-0.8	4.1	16.3
O=C(CCC(=O)Nc1ccccc1Cl)NNC(=O)c1ccccc1[N+](=O)[O-]	-3.8	-1.2	-1.2	1.6	11.9	-7.4	.
CCOC(=O)c1ccc(CNC(=O)Cn2nnc(-c3cccc(C)c3)n2)o1	5.0	-6.2	-3.9	.	11.4	-1.2	.
COc1cc(-c2c(NC(=O)c3ccco3)oc3ccc(Cl)cc3c2=O)cc(OC)c1OC	.	.	.	-4.5	.	.	.
O=C(O)CN1C(=O)/C(=C\C(Br)=C\c2ccccc2)SC1=S	-3.6	.	-4.5	30.6*	5.6	4.1	33.1*
COc1ccc(S(=O)(=O)NCc2cccnc2)cc1NC(=O)c1ccccc1C	.	.	.	48.3*	.	.	6.2
CCOc1ccc(CNC(=O)C2CCN(S(=O)(=O)CC)CC2)cc1OC	4.1	-0.7	-0.9	-0.2	2.4	-2.2	.
CN(C)CCN(Cc1ccccc1)c1ccnc(N(C)C)c1C#N	0.4	-5.3	2.7	3.9	4.1	1.5	.
CCOc1cc(C2C(C#N)=C(N)OC(C)=C2C(C)=O)cc(Br)c1O (stereo not drawn)	-3.3	-2.6	-4.4	26.0*	5.9	8.5	28.3*
CCOC(=O)C(Cc1c(F)cccc1F)(NC(C)=O)C(=O)OCC	7.3	-9.4	-2.4	-0.5	-3.0	-1.3	.
O=C(COC(=O)c1cc(-c2ccco2)nc2ccccc12)NCc1ccccc1	3.6	-4.9	-3.9	35.6*	5.4	1.6	9.5
O=C(O)c1cc(-c2ccco2)nc2cc3ccccc3cc12	-4.9	-7.5	1.7	26.1*	14.5	1.0	22.4*
COc1ccccc1CN(Cc1nc2ccccc2c(=O)[nH]1)C(=O)Nc1ccccc1	-4.6	1.4	-5.0	-1.2	-5.3	-1.4	.
Nc1ccc(-n2cc(-c3ccccc3)[nH]c2=S)cc1	7.0	.	4.3	45.0*	4.8	-4.3	20.1
Nn1cnn(Cc2ccccc2)c1=S	1.4	-3.0	-3.3	0.7	0.7	0.1	.
CCOc1cc(C(=O)N(CC)CC(=O)Nc2c(F)cccc2F)ccc1OCC(=O)N1CCCCC1	1.6	.	0.6	2.8	3.8	1.4	.
CCC(=O)N(Cc1cc2cccc(C)c2[nH]c1=O)c1ccccc1OC	3.2	-0.9	-1.0	1.7	-2.1	5.2	.
SMILES	PME-1 inh	RBBP9 inhibitor	PAD4 FP inh	PRMT1 inh	GSTO1 counter	Fam108B inh	PRMT1 confirm
CCOc1ccc(N2C(=O)C3Sc4[nH]c(=O)sc4C(/C=C/c4ccccc4)C3C2=O)cc1 (stereo not drawn)	5.7	1.7	-19.8	26.7*	22.6	4.7	3.5
COc1cc(/C=C2\CCCc3c2nc2ccccc2c3C(=O)O)cc(Br)c1O	2.1	.	-4.9	2.8	-2.1	0.5	.
Cc1[nH]c(=S)c(C#N)c(C)c1C(=O)Nc1ccccc1	3.4	0.4	-4.5	33.1*	0.4	-1.2	12.7
COc1ccc(/C=C2\SC(=S)N(N3C(=O)CCC3=O)C2=O)cc1O	-3.0	0.3	0.8	49.2*	10.1	0.6	0.6
Cc1cc(C)n(-c2nnc(NC(C)(C)C)nn2)n1	-4.2	-5.5	-3.7	-1.6	1.2	0.5	.
COc1cc(Cl)c(C)cc1NC(=O)CSc1sc2c(O)cc(=O)[nH]c2c1C#N	-23.1	.	-2.1	35.6*	17.2	-0.5	12.5
CN1/C(=C\C(=O)c2cccnc2)Sc2ccccc21	0.1	-2.3	-5.6	31.4*	0.6	1.2	1.1
Cc1cccnc1NC(=O)c1ccccc1NC(=O)C(C)(C)C	1.0	-6.7	3.1	-2.0	-6.0	-1.6	.
O=S1(=O)[C@H]2C[C@@H]3C=C[C@@]2(CN1Cc1cccc(Cl)c1)O3	-2.3	.	-1.5	3.6	8.6	2.5	.
CCc1ccc(OCC(=O)OCC(=O)NCCNC(=O)COC(=O)COc2ccc(CC)cc2)cc1	4.4	.	-7.6	2.8	3.2	-3.0	.
O=C(CSc1ccccn1)c1ccc(F)cc1	5.1	-4.4	1.6	27.2*	6.0	4.7	24.0*
CC(C)(C)c1ccc(S(=O)(=O)NCCOCC(F)(F)C(F)F)cc1	0.6	-3.6	-1.6	-0.8	1.2	1.3	.
CCOC(=O)N1CCN(C(=O)CN2C(=O)COc3ccc(C)cc32)CC1	4.4	-1.3	-5.0	-2.1	-0.7	-0.7	.
O=C(O)c1cccc2c1C(=O)c1ccc(N3CCCC3)cc1S2(=O)=O	-3.7	.	-10.2	27.2*	.	.	29.8*
O=C(/C=C/c1ccco1)NC(=S)Nc1cccc(C(=O)O)c1	-12.5	.	6.9	34.3*	10.7	5.5	29.5*
O=C1/C(=C\c2ccco2)SC(=S)N1C1CCS(=O)(=O)C1 (stereo not drawn)	-0.4	8.4	-3.2	25.3*	23.1	1.2	1.7
CCc1c(C(=O)Nc2ccccc2)c(C)[nH]c(=S)c1C#N	-2.8	-2.7	4.7	42.7*	7.2	-0.1	87.9*
O=C(N/N=C/c1sc(=O)[nH]c1-[n+]1ccc2ccccc2c1)c1ccccc1[O-]	6.4	.	6.2	95.4*	12.4	16.7	2.8
